Laboratory results as given in ChEMBL document CHEMBL1123373, “9-(2-Deoxy-2-fluoro-beta-D-arabinofuranosyl)guanine: a metabolically stable cytotoxic analogue of 2'-deoxyguanosine” (J Med Chem, 1986).
Calls of active or inactive are those of the source. No cut-off for these calls is given here.

Assays:
B-cell = assay: Compound was tested for its cytotoxicity against B- cell line (Wi-L2 B -lymphoblasts); type: functional, cell-based; conditions: Homo sapiens
Method in brief: (§1)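 Cells seeded at 1 × 10^5/mL in RPMI 1640 with 10% fetal calf serum, 2 mM L-glutamine and increasing drug concentrations. Cultured 3 days under 95% air/5% CO2. Viable cells counted microscopically after adding 0.1% erythrocin B, relative to drug-free cultures. Points are mean ± SEM, except the adenosine kinase-deficient mutant, which used duplicates.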

L1210 [1] = assay: Compound was tested for its ability to inhibit the incorporation of [3H]dThd into DNA at concentration of 100 uM; type: functional; conditions: Mus musculus
Method in brief: (§2)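 Cultured L1210 cells exposed to drug at 25, 50 or 100 µM. Label incorporation measured: [3H]dThd into DNA, [5-3H]Urd into RNA, [4,5-3H]L-Leu into protein. Values are percent inhibition of incorporation.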

L1210 [2] = assay: Inhibition of DNA synthesis in L1210 cells by the compound was determined the reduced incorporation of incorporation of [3H]dThd into DNA at concentration of 25 uM; type: functional; conditions: Mus musculus; method in brief: as §2
L1210 [3] = assay: Inhibition of DNA synthesis in L1210 cells by the compound was determined the reduced incorporation of incorporation of [3H]dThd into DNA at concentration of 50 uM; type: functional; conditions: Mus musculus; method in brief: as §2
L1210 [4] = assay: Inhibition of protein synthesis in L1210 cells by the compound was determined the reduced incorporation of [4,5-3H]L-Leu into protein; type: functional, Mus musculus; method in brief: as §2
L1210 [5] = assay: Effect of compound on macromolecular synthesis in L1210 cells in culture; 8.5-17uM; type: functional, cell-based; conditions: Mus musculus
Wild type T- cell line = assay: Compound was tested for its cytotoxicity against wild type T- cell line; type: functional, cell-based; conditions: Homo sapiens; method in brief: as §1
L1210 [6] = assay: Inhibition of RNA synthesis in L1210 cells by the compound was determined the reduced incorporation of [5-3H]-Urd into RNA at the concentration of 100 uM; NI denotes no inhibition; type: functional, cell-based; conditions: Mus musculus; method in brief: as §2
[7] = Compound was tested for its cytotoxicity against MGL-8 B -lymphoblasts; type: functional, Homo sapiens; method in brief: as §1
T-cell = assay: Compound was tested for its cytotoxicity against T- cell line; type: functional, cell-based; conditions: Homo sapiens; method in brief: as §1

SMILES: Nc1nc(O)c2ncn([C@@H]3O[C@H](CO)[C@@H](O)[C@@H]3F)c2n1 [F-ARAG]
- IC50 (B-cell): ~750 nM
- inhibition at 100 µM (L1210 [1]): 76%
- inhibition at 25 µM (L1210 [2]): 12%
- inhibition at 50 µM (L1210 [3]): 62%
- Inhibition (L1210 [4]): 17%
- IC50 (L1210 [5]): 8.5 µM
- IC50 (Wild type T- cell line): ~200 nM
- inhibition (L1210 [6]): inactive

SMILES: Nc1nc2c(ncn2[C@@H]2O[C@H](CO)[C@@H](O)[C@H]2O)c(=O)[nH]1 [GUANOSINE]
- IC50 [7]: 7 µM
- IC50 (T-cell): 100 nM
